Assay [1] has as its system Staphylococcus aureus. Briefly: Antibacterial activity determined against gram-positive Staphylococcus aureus 13709. It counts as functional. Summed up: (§1)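 Broth microdilution: an overnight-culture bacterial suspension was added to compound in 2.5% DMSO in water, giving a final inoculum of about 10^2–10^3 CFU/well. Plates were incubated 20–24 h at 37 °C, and growth relative to a no-compound control was read as A595. MIC was given as a range: complete inhibition at the upper concentration, viable cells at the lower.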

For assay [2], the system named is Streptococcus pneumoniae. In words: Antibacterial activity determined against gram-positive Streptococcus pneumoniae 6303. The format is functional. Summed up: as §1
The test system of assay [3] is Enterococcus faecium. Briefly: Antibacterial activity determined against Enterococcus faecium ATCC 6569. It counts as functional. Summed up: as §1
Assay [4] deals with Escherichia coli. In words: Antibacterial activity determined against Escherichia coli. The format is functional. An outline of the steps: as §1
Assay [5] has as its system Enterococcus faecalis. Briefly: Antibacterial activity determined against Enterococcus faecalis ATCC 49757. It counts as functional. Summed up: as §1
A short description of assay [6]: Inhibition of bacterial transcription/translation.
In assay [7] the test system is Enterococcus faecalis. Briefly: Antibacterial activity determined against Enterococcus faecalis ATCC 828. It counts as functional. Summed up: as §1
Assay [8] concerns Enterococcus faecalis. In words: Antibacterial activity determined against Enterococcus faecalis ATCC 11823. It counts as functional. Summed up: as §1
The subject of assay [9] is Enterococcus faecalis. In words: Antibacterial activity determined against Enterococcus faecalis ATCC 4200. It counts as functional. An outline of the steps: as §1
Assay [10] deals with Klebsiella pneumoniae. Briefly: Antibacterial activity determined against gram-negativeK. pneumoniae 13383. The format is functional. An outline of the steps:
as §1

The subject of assay [11] is Escherichia coli. In words: Antibacterial activity determined against gram-negativeE. coli 25922. The format is functional. Summed up: as §1
Assay [12] concerns Streptococcus pyogenes. In words: Antibacterial activity determined against gram-positive Streptococcus pyogenes 49399. It counts as functional. An outline of the steps: as §1
Assay [13] relates to Pseudomonas aeruginosa. Briefly: Antibacterial activity determined against gram-negativeP. aeruginosa 25416. It counts as functional. An outline of the steps: as §1
Assay [14] relates to Proteus vulgaris. In words: Antibacterial activity determined against gram-negativeP. vulgaris 8427. It counts as functional. Summed up: as §1
The subject of assay [15] is Enterococcus hirae. In words: Antibacterial activity determined against gram-positive Enterococcus hirae 29212. The format is functional. An outline of the steps:
as §1

Assay [16] deals with Staphylococcus aureus. Briefly: Antibacterial activity determined against Staphylococcus aureus. The format is functional. An outline of the steps:
as §1

The subject of assay [17] is Candida albicans. In words: Antifungal activity determined against Candida albicans 10231. The format is functional. Summed up: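 Candida albicans: an overnight-culture yeast suspension was added to compound in 2.5% DMSO in water, giving a final inoculum of about 10^2–10^3 CFU/well. Plates were incubated 40–48 h at 25 °C, and growth versus a no-compound control was read as A595. MIC was given as a range: complete inhibition at the higher concentration, viable cells at the lower.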

The subject of assay [18] is Enterococcus faecium. In words: Antibacterial activity determined against Enterococcus faecium ATCC 882. It counts as functional. An outline of the steps:
as §1

In assay [19] the test system is Enterococcus faecalis. In words: Antibacterial activity determined against Enterococcus faecalis ATCC 23241. The format is functional. An outline of the steps: as §1
Assay [20] relates to Enterococcus faecalis. Briefly: Anti-bacterial activity determined against Enterococcus faecalis ATCC 49757. The format is functional. An outline of the steps: as §1

Converted amounts (≈) assume the structure as drawn.

For the molecule `NCCCCCCCCNCc1ccc(Cn2c(C3CCNCC3)nc3cc(Cl)c(Cl)cc32)cc1`, the minimum inhibitory concentration (MIC) was 6 µM (≈ 3.1 µg/mL) in assay [1]; 6 µM (≈ 3.1 µg/mL) in [2]; 12 µM (≈ 6.2 µg/mL) in [3]; 6 µM (≈ 3.1 µg/mL) in assay [4]; 50 µM (≈ 25.8 µg/mL) in [5]; 50 µM (≈ 25.8 µg/mL) in assay [7]. The MIC in assay [8] turned out to be 6 µM (≈ 3.1 µg/mL); in assay [9] it was 25 µM (≈ 12.9 µg/mL); in assay [10], 6 µM (≈ 3.1 µg/mL); in assay [11] it was 6 µM (≈ 3.1 µg/mL); in assay [12], 3 µM (≈ 1.55 µg/mL); in assay [13], 25 µM (≈ 12.9 µg/mL). Also, the MIC in [14] was 12 µM (≈ 6.2 µg/mL); in assay [15] it was 1 µM (≈ 0.517 µg/mL); in assay [16], 6 µM (≈ 3.1 µg/mL); in assay [17] it was over 100 µM. Also, the half-maximal inhibitory concentration (IC50) in assay [6] is over 100 µM.
On to `Clc1cc2nc(C3CCNCC3)n(Cc3ccc(CN4CCCNCC4)cc3)c2cc1Cl`, for which the MIC stood at 6 µM (≈ 2.83 µg/mL) in [1]; 12 µM (≈ 5.67 µg/mL) in [2]; 6 µM (≈ 2.83 µg/mL) in assay [3]; 12 µM (≈ 5.67 µg/mL) in [4]; 6 µM (≈ 2.83 µg/mL) in assay [5]; 12 µM (≈ 5.67 µg/mL) in [7]. The MIC was determined as 12 µM (≈ 5.67 µg/mL) in assay [8]; 12 µM (≈ 5.67 µg/mL) in [9]; 12 µM (≈ 5.67 µg/mL) in assay [10]; 12 µM (≈ 5.67 µg/mL) in assay [11]; 6 µM (≈ 2.83 µg/mL) in assay [12]; 25 µM (≈ 11.8 µg/mL) in [13]. Also, the MIC was 25 µM (≈ 11.8 µg/mL) in [14]; 3 µM (≈ 1.42 µg/mL) in assay [15]; 6 µM (≈ 2.83 µg/mL) in assay [16]; 12 µM (≈ 5.67 µg/mL) in [18]; over 100 µM in [17]; 12 µM (≈ 5.67 µg/mL) in [19]. Besides, in [6], the half-inhibitory concentration (IC50) is over 100 µM.
Consider `NCCNCc1ccc(Cn2c(C3CCNCC3)nc3cc(Cl)c(Cl)cc32)cc1`, for which the minimal inhibitory concentration (MIC) turned out to be 6 µM (≈ 2.59 µg/mL) in assay [1]; 12 µM (≈ 5.19 µg/mL) in [2]; 6 µM (≈ 2.59 µg/mL) in [3]; 12 µM (≈ 5.19 µg/mL) in assay [4]; 12 µM (≈ 5.19 µg/mL) in assay [5]; 12 µM (≈ 5.19 µg/mL) in assay [7]. Further, the MIC came out at 6 µM (≈ 2.59 µg/mL) in assay [8]; 12 µM (≈ 5.19 µg/mL) in assay [9]; 12 µM (≈ 5.19 µg/mL) in [10]; 12 µM (≈ 5.19 µg/mL) in [11]; 6 µM (≈ 2.59 µg/mL) in assay [12]; 12 µM (≈ 5.19 µg/mL) in assay [13]. Besides, the MIC in assay [14] was 25 µM (≈ 10.8 µg/mL); in assay [15], 3 µM (≈ 1.3 µg/mL); in [16], 6 µM (≈ 2.59 µg/mL); in [18] it was 12 µM (≈ 5.19 µg/mL); in [17], over 100 µM; in [19], 12 µM (≈ 5.19 µg/mL). This molecule also came in with a half-inhibitory concentration (IC50) in assay [6] of 12 µM.
`O=C1c2ccccc2C(=O)N1Cc1ccc(Cn2c(C3CCNCC3)nc3cc(Cl)c(Cl)cc32)cc1`: the minimum inhibitory concentration (MIC) in assay [1] was 6 µM (≈ 3.12 µg/mL); in assay [2], 6 µM (≈ 3.12 µg/mL); in [3] it was 3 µM (≈ 1.56 µg/mL); in [4], 6 µM (≈ 3.12 µg/mL); in assay [5], 6 µM (≈ 3.12 µg/mL); in assay [7] it was 6 µM (≈ 3.12 µg/mL). The MIC is 3 µM (≈ 1.56 µg/mL) in assay [8]; 6 µM (≈ 3.12 µg/mL) in assay [9]; 25 µM (≈ 13 µg/mL) in [10]; 6 µM (≈ 3.12 µg/mL) in assay [11]; 12 µM (≈ 6.23 µg/mL) in [12]; 12 µM (≈ 6.23 µg/mL) in [13]. Moreover, the MIC in assay [14] worked out at 25 µM (≈ 13 µg/mL); in [15], 3 µM (≈ 1.56 µg/mL); in assay [16], 6 µM (≈ 3.12 µg/mL); in assay [18], 6 µM (≈ 3.12 µg/mL); in assay [17] it was 50 µM (≈ 26 µg/mL); in [19] it was 6 µM (≈ 3.12 µg/mL). Besides, the IC50 in [6] is over 100 µM.
`NCCCNCc1ccc(Cn2c(C3CCNCC3)nc3cc(Cl)c(Cl)cc32)cc1`: the MIC in [1] turned out to be 12 µM (≈ 5.36 µg/mL); in assay [2], 25 µM (≈ 11.2 µg/mL); in [3], 12 µM (≈ 5.36 µg/mL); in [4], 50 µM (≈ 22.3 µg/mL); in assay [5], 12 µM (≈ 5.36 µg/mL); in [7] it was 12 µM (≈ 5.36 µg/mL). For the same molecule, the MIC in assay [8] was 12 µM (≈ 5.36 µg/mL); in [9], 25 µM (≈ 11.2 µg/mL); in assay [10] it was 25 µM (≈ 11.2 µg/mL); in assay [11], 50 µM (≈ 22.3 µg/mL); in assay [12] it was 6 µM (≈ 2.68 µg/mL); in assay [13], 25 µM (≈ 11.2 µg/mL). Further, the minimal inhibitory concentration (MIC) in assay [15] was 6 µM (≈ 2.68 µg/mL); in [16] it was 12 µM (≈ 5.36 µg/mL); in assay [18] it was 25 µM (≈ 11.2 µg/mL); in [17] it was over 100 µM; in assay [19], 25 µM (≈ 11.2 µg/mL). The IC50 in [6] came out at 20 µM.
`Clc1cc2nc(C3CCNCC3)n(Cc3ccc(CNCCCn4ccnc4)cc3)c2cc1Cl`: the MIC in assay [3] was 6 µM (≈ 2.98 µg/mL); in [4], 12 µM (≈ 5.97 µg/mL); in assay [7] it was 6 µM (≈ 2.98 µg/mL); in [8] it was 6 µM (≈ 2.98 µg/mL); in assay [9], 12 µM (≈ 5.97 µg/mL); in assay [16], 12 µM (≈ 5.97 µg/mL). Further, the minimum inhibitory concentration (MIC) in assay [18], in assay [19] and in assay [20] was 12 µM (≈ 5.97 µg/mL) throughout. Further, in [6], the 50% inhibitory concentration (IC50) was over 100 µM.
